“And” between values parts separate entries of the source, which are not always exact repeats. Equal values may be shown once.
Key:
[1] = In vitro clearance in human liver microsomes; format: ADME, Microsome; settings: read-out: Clearance
[2] = In vitro clearance in dog liver microsomes; format: ADME, Canis lupus familiaris, Microsome
[3] = In vitro clearance in rat liver microsomes; format: ADME, Microsome; settings: read-out: Clearance
[4] = organism: Rattus norvegicus; assay: Peroral dose showing antiinflammatory effect in adjuvant arthritis model in rats; format: functional; settings: po
Outline: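 Rat adjuvant arthritis model with oral dosing. Anti-inflammatory potency is reported as ED30 in mg/kg po.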

[5] = tested on: Rattus norvegicus; assay: (§1) Oral bioavailability in rat (dose 10 mg/kg); format: functional, organism-based
Outline: (§2)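 Rats dosed orally at 10 mg/kg (n = 2–3). Cmax and t1/2 are taken from plasma. AUC covers 0–24 h. Bioavailability is the oral exposure parameter for the same dosing.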

[6] = Oral bioavailability in dog (dose 10 mg/kg); format: ADME, organism-based, Canis lupus familiaris; settings: in vivo
Outline: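 Dogs dosed orally at 10 mg/kg (n = 2–3). Oral bioavailability was determined.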

[7] = Plasma half life (10 mg/kg, p.o.) in rat; format: ADME, organism-based; settings: po; outline: as §2
[8] = Area under blood-concentration time curve after 10 mg/kg peroral dose in rat; format: ADME, organism-based; parameters: dose 10 mg/kg, route oral; settings: in vivo, po; outline: as §2
[9] = Maximum plasma concentration after peroral administration of 10 mg/kg in rat; format: ADME, organism-based; parameters: dose 10 mg/kg, route oral; settings: po; outline: as §2
[10] = tested on: Mus musculus; assay: Antitumor activity (10 mg/kg, p.o., b.i.d.) on lymphoma U-937 tumor growth inoculated in mice; format: functional
Outline: (§3)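 SCID mice bearing U-937 lymphoma. Inhibitor given orally as HCl salt, either once (u.i.d.) or twice (b.i.d.) daily, in combination with the antitumor nucleoside AraA. Read-out was median survival time in days, compared with an untreated control group and an AraA-alone arm (10 mg/kg).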

[11] = biological target: T1, Adenosine deaminase (Homo sapiens, UniProt P00813); assay: Inhibitory concentration against adenosine deaminase
T1 sequence (P00813 whole entry): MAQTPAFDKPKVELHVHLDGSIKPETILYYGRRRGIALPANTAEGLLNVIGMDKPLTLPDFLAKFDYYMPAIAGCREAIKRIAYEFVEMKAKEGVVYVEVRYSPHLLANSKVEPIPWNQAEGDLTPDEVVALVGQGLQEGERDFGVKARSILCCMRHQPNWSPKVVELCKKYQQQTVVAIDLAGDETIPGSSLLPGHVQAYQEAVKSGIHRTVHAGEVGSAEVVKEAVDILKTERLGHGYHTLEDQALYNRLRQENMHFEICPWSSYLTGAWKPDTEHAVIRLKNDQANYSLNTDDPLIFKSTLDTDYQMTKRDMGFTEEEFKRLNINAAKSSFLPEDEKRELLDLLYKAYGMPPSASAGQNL

[12] = tested on: Mus musculus; assay: Antitumor activity (10 mg/kg, p.o., b.i.d.) expressed as median survival time is its ability to inhibit lymphoma U-937 tumor growth inoculated in mice; format: functional; outline: as §3
[13] = tested on: Mus musculus; assay: Antitumor activity (32 mg/kg, p.o., b.i.d.) expressed as median survival time is its ability to inhibit lymphoma U-937 tumor growth inoculated in mice; format: functional; outline: as §3
[14] = tested on: Mus musculus; assay: Antitumor activity (10 mg/kg, p.o., u.i.d.) expressed as median survival time is its ability to inhibit lymphoma U-937 tumor growth inoculated in mice; format: functional; outline: as §3
[15] = tested on: Mus musculus; assay: Antitumor activity (32 mg/kg, p.o., u.i.d.) expressed as median survival time is its ability to inhibit lymphoma U-937 tumor growth inoculated in mice; format: functional; outline: as §3
[16] = as §1; format: ADME, organism-based; settings: in vivo; outline: as §2
[17] = tested on: Mus musculus; assay: Antitumor activity (2.5, i.p.) on lymphoma U-937 tumor growth inoculated in mice; format: functional
Outline: (§4)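 SCID mouse U-937 lymphoma model. Pentostatin given intraperitoneally once daily. Efficacy read as median survival time in days, relative to a control group.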

[18] = tested on: Mus musculus; assay: Antitumor activity (0.25 mg/kg, i.p.) on lymphoma U-937 tumor growth inoculated in mice; format: functional; outline: as §4

| Compound | Clearance [2] | CLint scaled [3] | ED30 [4] | half-life [7] | AUC [8] | Cmax [9] | IC50 [11] | also measured |
| --- | --- | --- | --- | --- | --- | --- | --- | --- |
| C[C@H](O)[C@@H](CCc1cccc2nc(-c3ccc(Cl)cc3)oc12)n1cnc(C(N)=O)c1 | 6 mL/min/kg | 131 mL/min/kg | 0.6 mg/kg | 3.45 h | 29600 ng·h/mL | 5580 ng/mL |  | CLint scaled [1]: 34 mL/min/kg; bioavailability [5]: 52%; bioavailability [6]: 50% |
| Nc1ncnc2c1ncn2[C@@H]1O[C@H](CO)[C@@H](O)[C@@H]1O [VIDARABINE] |  |  |  |  |  |  |  | MST [10]: 34 days |
| C[C@H](O)[C@@H](CCc1cccc(Cl)c1Cl)n1cnc(C(N)=O)c1 | 21 mL/min/kg |  | 1.6 mg/kg |  | 2110 ng·h/mL | 1630 ng/mL | 15 nM | MST [12]: 34 days; MST [13]: 42.5 days and 38 days |
| Cn1cc(CC[C@H](CO)n2cnc(C(N)=O)c2)c2cc(OCCCc3ccc(Cl)cc3)ccc21 |  | 643 mL/min/kg |  | 1.09 h | 260 ng·h/mL | 210 ng/mL | 6.7 nM |  |
| C[C@H](O)[C@@H](CCc1cccc2oc(-c3ccc(Cl)cc3)nc12)n1cnc(C(N)=O)c1 | 6.2 mL/min/kg | 50 mL/min/kg | 0.3 mg/kg | 1.87 h | 56200 ng·h/mL | 14700 ng/mL | 8.7 nM | CLint scaled [1]: 12 mL/min/kg; MST [14]: 43 days; MST [15]: 45.5 days; bioavailability [6]: 81%; bioavailability [16]: 86% |
| NC(=O)c1cn(C(CO)CCc2cccc3ccccc23)cn1 (configuration not stated) |  |  |  |  |  |  | 570 nM |  |
| OC[C@H]1O[C@@H](n2cnc3c2N=CNC[C@H]3O)C[C@@H]1O [PENTOSTATIN] |  |  |  |  |  |  |  | MST [17]: 42.5 days; MST [18]: 34 days |
| C[C@H](O)[C@@H](CCc1cccc2ccccc12)n1cnc(C(N)=O)c1 | 30 mL/min/kg |  |  |  | 1370 ng·h/mL | 1250 ng/mL | 16 nM |  |
| NC(N)=Nc1nc(-c2ccc(CNc3nc4ccccc4[nH]3)s2)cs1 |  |  |  |  |  |  | 700 nM |  |

Reference: ChEMBL document CHEMBL1140324, “Rational design of non-nucleoside, potent, and orally bioavailable adenosine deaminase inhibitors: predicting enzyme conformational change and metabolism” (J Med Chem, 2005)
